Compound activity: PubChem BioAssay, several laboratories
Rows were chosen to be rich in hits. Some 2.2% of all compounds tested hit in one or more screens of this group.
VIM-2 inhibitor: inhibitors of Pseudomonas aeruginosa VIM-2 metallo-beta-lactamase. purified VIM-2, nitrocefin hydrolysis, epi-absorbance fluorescence. inhibition, % at 5.6 µM. 0.89% of 290,000 active. AID 1527;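 active = inhibition above the mean of all tested compounds plus 3 SD, cutoff set per screening run, cut at about 7.5% in these data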;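 note: red hydrolysis product quenches plate fluorescence so inhibitors raise well fluorescence; 0% = enzyme with DMSO and 100% = DMSO without enzyme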
GLD-1 RNA inh: GLD-1-TGE RNA interaction inhibition (C. elegans) | AID 2280 | Q17339 | inhibition, % at 5.96 µM | purified GLD-1 + fluorescein TGE RNA, fluorescence polarization | 0.44% of 320,000 active;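 active = percent inhibition above a per-plate cutoff, the plate mean of test compounds plus 3 SD, cut at about 30% in these data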;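 note: 0% = DMSO wells with GLD-1 and probe and 100% = wells lacking GLD-1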
EBV gp42 block: blocks Epstein-Barr virus glycoprotein 42 binding | Q1HVG2 | Fluorescence polarization binding assay, mP read-out | inhibition, % (tested at 21.74 µM) | 0.42% of 220,000 active | AID 1085; in the data active = inhibition above about 50%
IMP-1 inh: inhibitors of Pseudomonas aeruginosa IMP-1 metallo-beta-lactamase; purified IMP-1, nitrocefin hydrolysis, epi-absorbance fluorescence; inhibition, % at 5.6 µM; 0.45% of 290,000 active;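 active = inhibition above the mean plus 3 SD of all compounds in the same screening run, cut at about 4.5% in these data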;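 note: 0% = IMP-1 with DMSO and 100% = DMSO wells lacking enzyme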
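Assay system: purified recombinant IMP-1 beta-lactamase. Input: IMP-1 0.2 nM before substrate addition. Buffer or medium: Zinc- and detergent-supplemented HEPES buffer, pH 7.1. Schedule: 25 °C, 15 min preincubation, 25 min reaction. Signal: Epi-absorbance fluorescence, 480 nm excitation, 530 nm emission. Evaluation: percent inhibition from optical density relative to buffer-blank wells.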
MEX-5 binding: C. elegans MEX-5 TCR-2 RNA binding activity; activity score (negative = inhibition of binding), % at 10 µM; AID 1832; MEX-5/FITC-TCR2 RNA binding, fluorescence polarization; hits give low values; Q9XUB2; 0.38% of 300,000 active;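 active = inhibition past about -25% in most replicates, and total fluorescence under double the plate's negative control median, limit read from the data; inconclusive = replicates evenly split on the limit, or fluorescence at least double controls; inactive = too little inhibition in most replicates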;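 note: 0% = DMSO and -100% = 5 µM competing unlabeled TCR2 RNA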
Target sequence (Q9XUB2 whole entry, looked up): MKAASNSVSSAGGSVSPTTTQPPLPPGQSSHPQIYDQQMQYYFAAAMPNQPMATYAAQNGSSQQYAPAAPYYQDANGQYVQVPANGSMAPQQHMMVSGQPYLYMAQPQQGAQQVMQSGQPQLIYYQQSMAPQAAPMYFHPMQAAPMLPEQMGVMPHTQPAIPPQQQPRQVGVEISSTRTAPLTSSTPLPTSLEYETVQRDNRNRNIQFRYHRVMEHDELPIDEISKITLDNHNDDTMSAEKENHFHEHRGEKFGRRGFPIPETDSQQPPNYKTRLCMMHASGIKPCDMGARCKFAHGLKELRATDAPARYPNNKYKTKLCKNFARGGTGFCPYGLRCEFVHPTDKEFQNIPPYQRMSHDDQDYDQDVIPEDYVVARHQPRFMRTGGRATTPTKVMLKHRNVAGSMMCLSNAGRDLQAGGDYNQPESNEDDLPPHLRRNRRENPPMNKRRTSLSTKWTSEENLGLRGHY
BCLXL inh: Bcl-xL (human) inhibition. 0.7% of 320,000 active. inhibition, % at 10.9 µM. GST-Bcl-xL / FITC-Bim BH3 peptide fluorescence polarization. Q07817;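 active = inhibition above the mean of all tested compounds plus 3 SD, cutoff set per campaign, cut at about 30% in these data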;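 note: 0% = DMSO wells and 100% = unlabeled Bim-BH3 peptide competitor; inhibitors lower millipolarization by displacing the labeled peptide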
Target sequence (Q07817 whole entry, looked up): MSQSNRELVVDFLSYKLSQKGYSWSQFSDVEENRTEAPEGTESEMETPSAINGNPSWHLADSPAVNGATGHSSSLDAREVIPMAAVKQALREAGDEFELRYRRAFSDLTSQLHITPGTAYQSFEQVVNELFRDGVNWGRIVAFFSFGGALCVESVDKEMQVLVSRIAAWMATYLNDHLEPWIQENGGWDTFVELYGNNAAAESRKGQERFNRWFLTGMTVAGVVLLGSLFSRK
* hit, by the source's call; ? = inconclusive; / = not tested or not shown.

SMILES | VIM-2 inhibitor | GLD-1 RNA inh | EBV gp42 block | IMP-1 inh | MEX-5 binding | BCLXL inh
COC(=O)c1ccccc1NC(=S)NC(=O)c1ccccc1 | -1 | 0 | -6 | 4.7* | 0 | -4
Cc1ccccc1NC(=O)CC1SC(=O)N(c2ccccc2)C1=O (stereo not drawn) | -2 | 12 | -7 | -1 | -3 | 15
COc1ccc(S(=O)(=O)N2CCCCCC2)cc1C(=O)NCCc1ccccc1 | / | 3 | / | / | / | 2
CCn1c(SCC(=O)O)nnc1-c1cc2c(C)nn(-c3ccccc3)c2s1 | 10* | -6 | 0 | -3 | 2 | 6
Cn1c2ccccc2c2nnc(SCC(=O)NC3CC3)nc21 | 9.2* | -2 | / | 1 | 0 | -4
COc1cccc(Nc2nc3ccccc3n3cnnc23)c1 | 7.8* | 1 | -5 | -4 | 6 | 2
CCOC(=O)c1c(N)sc(=S)c2c1CCC2 | 2 | 23 | 40 | 12* | -9 | 37*
O=C(CCN1C(=O)/C(=C\C=C\c2ccccc2)SC1=S)Nc1ccc(C(=O)O)cc1 | -1 | -10 | / | 8.4* | ? | 0
COc1ccc(CCNC(=O)c2cc3c(=O)n(C)c4ccccc4c3n2C)cc1OC | -1 | -2 | 2 | -3 | 0 | -1
CCc1cc(CNC(=O)c2ccc(OC3CCN(CCc4ccccc4)CC3)cc2)on1 | -2 | 7 | / | 13* | 2 | 3
CN(CCCCCCCCCCN(C)C(=O)Oc1cccc([N+](C)(C)C)c1)C(=O)Oc1cccc([N+](C)(C)C)c1 | / | -3 | / | / | / | 4
N#Cc1cc2ccccc2nc1SCC(=O)Nc1ccc(S(=O)(=O)N2CCCC2)cc1 | 1 | 45* | -23 | -2 | 3 | -12
COC(=O)c1cc(S(=O)(=O)N2CCN(Cc3ccccc3)CC2)cn1C | -3 | 3 | / | -2 | -1 | 1
N#C/C(=C\C1=C(N2CCOCC2)C(=C\c2ccc(Cl)cc2)/CC1)C(=O)Nc1ccccc1F | -5 | 5 | 124* | 1 | -3 | 4
COC(=O)CNc1ccc2c(c1)OCO2 | -4 | 15 | -2 | -1 | -7 | 31*
O=C(NCc1cccc(Cl)c1)c1cnccn1 | -2 | 25 | 39 | -4 | -4 | 45*
O=C(NC1CCN(Cc2ccccc2Cl)CC1)c1ccccc1 | -1 | 6 | / | 0 | 0 | -1
CCOC(=O)C1=C(Cc2ccc(C)cc2)C(=O)c2ccccc2C1=O | -2 | 43* | -3 | -4 | 3 | 27
Cc1cc(C)nc(NS(=O)(=O)c2ccc(NC(=O)c3cc4c(=O)n5cccc(C)c5nc4n3C)cc2)n1 | -3 | 5 | / | -3 | 0 | 30*
CC(C)C[C@H]1C(=O)N2CCC[C@H]2[C@]2(O)O[C@](NC(=O)[C@@H]3C=C4c5cccc6[nH]c(Br)c(c56)CC4N(C)C3)(C(C)C)C(=O)N12 (stereo partly drawn) | 1 | 95* | 16 | -2 | -4 | 87*
CC(=O)N=c1c(C#N)cc2c(=O)n3cccc(C)c3nc2n1Cc1ccco1 | 2 | 11 | -11 | -1 | -4 | 20
CCOc1ccc(N(CC(=O)Nc2ccccc2C(=O)N2CCCC2)S(C)(=O)=O)cc1 | -2 | 0 | / | -4 | 1 | -1
CC(C)(C)c1cc[n+](-c2nc([O-])sc2C=O)cc1 | -5 | 2 | 17 | -2 | 1 | 19
CCOc1ccc(CCNC(=O)C2CC(C)=CCC2C(=O)O)cc1OCC (stereo not drawn) | 0 | 6 | / | 38* | -1 | 4
Fc1cccc(F)c1/C=N/N1CCOCC1 | 0 | -1 | -8 | -2 | 0 | 9
SMILES | VIM-2 inhibitor | GLD-1 RNA inh | EBV gp42 block | IMP-1 inh | MEX-5 binding | BCLXL inh
Cc1ccc2c(CC(=O)N(C)c3c(N)n(Cc4ccccc4)c(=O)[nH]c3=O)coc2c1 | / | 6 | / | / | -1 | -1
O=C(COC(=O)c1ccc(F)c(S(=O)(=O)N2CCOCC2)c1)NCc1ccc(Cl)cc1 | / | 2 | / | / | / | /
C=C(C(=O)O)C(CCCCCC)C(=O)O (stereo not drawn) | 4 | 11 | -6 | 14* | -3 | 10
CNc1nnc(-c2ccc(C)cc2)c2ccccc12 | 3 | 11 | -12 | -3 | 1 | 1
Cc1ccc(C(=O)Nn2c(O)c(C=C3N=c4ccccc4=N3)sc2=S)cc1 | -3 | -2 | 61* | -4 | -2 | 1
CSc1cccc(NC(=O)CC2Oc3ccccc3NC2=O)c1 (stereo not drawn) | -4 | 3 | / | -1 | 1 | 0
CN1C(=O)N(C)C2(c3ccccc3)NC(=O)NC12c1ccccc1 (stereo not drawn) | -3 | -4 | -10 | -4 | -2 | 9
CCOc1cc(-c2cc(-c3ccc(C)cc3)nc(N)c2C#N)ccc1O | 0 | 15 | 7 | -3 | -4 | 30*
O=C(CS(=O)(=O)c1cn(Cc2ccc(Cl)cc2)c2ccccc12)N1CCCC1 | 1 | 5 | -13 | -1 | 1 | 5
O=C(N/N=C/c1ccc(OC(=O)c2cccc(Br)c2)cc1)c1cccnc1 | -1 | 3 | / | 9.7* | 1 | -1
CSc1ccc(C2C(C#N)=C(N)Oc3c2ccc(=O)c2c(C)oc(C)c32)cc1 (stereo not drawn) | -3 | -8 | -23 | -2 | -7 | 2
O=C1Nc2ccc3sc4ccccc4c3c2C1=O | 4 | -3 | 58* | 3 | 2 | 14
Cc1onc(-c2c(F)cccc2Cl)c1C(=O)N(C)CCc1ccccn1 | -3 | -6 | / | -2 | -1 | 4
COCCCn1c(=NC(=O)c2ccncc2)c(C#N)cc2c(=O)n3cccc(C)c3nc21 | 0 | 19 | 36 | -2 | 3 | 41*
Cc1ccc(-c2cc(C(=O)N3CCCc4ccccc43)c3ccccc3n2)cc1 | -7 | 7 | -2 | 1 | 0 | 2
COCc1cc(C)nc(SCC(=O)Nc2ccc(N3CCOCC3)cc2)c1C#N | -2 | 5 | / | -3 | -2 | 1
Cc1cccc(N=C2NC(=O)S/C2=C\c2ccco2)c1 | 4 | 25 | 42 | -2 | -1 | 35*
CC(C)c1ccc(/C=c2\sc3nc(-c4ccncc4)nn3c2=O)cc1 | -1 | 9 | -20 | -4 | -2 | 6
COc1cccc(CN(C)C(=O)c2ccc(Oc3ccccc3)cc2)c1OC | -2 | 2 | / | -2 | 3 | 4
CCOC(=O)c1cc2c(=O)n3ccccc3nc2n(Cc2ccco2)c1=NC(=O)c1ccc(OC)cc1OC | 0 | 19 | -12 | -1 | 0 | 49*
Nc1nonc1C(=O)NCCN=Cc1ccccc1O | -4 | 5 | -9 | 0 | -2 | 3
CC1=CC2=NC(=O)/C(=C\c3cc(C)n(-c4cccc(Cl)c4)c3C)C(=N)N2O1 | -2 | 5 | 7 | -3 | -1 | -1
CN(C)c1ccc(/C=N/N(CCC#N)C2=NS(=O)(=O)c3ccccc32)cc1 | 9.1* | -2 | / | -2 | 2 | 5
COCc1ccc(C(=O)NC2CCCN(Cc3ccccc3F)C2)o1 (stereo not drawn) | 0 | 6 | / | -2 | 0 | 36*
Nc1ccc(-c2nc3ccccc3o2)cc1 | 0 | -5 | / | -3 | 3 | -11
Fc1cccc(Nc2c3c(nc4ccccc24)CCC3)c1 | 4 | -3 | / | -2 | -3 | 1
O=C(O)CCCN1C(=O)c2cccc3cccc(c23)C1=O | 1 | 8 | / | -2 | -1 | 5
